Experimental data from different studies.
Protocols differ between the studies behind these lines.
Observed: binding
NAD-dependent histone deacetylase SIR2: NAD-dependent histone deacetylase SIR2 (Saccharomyces cerevisiae S288c, UniProt P06700)
UCK2: Uridine-cytidine kinase 2 (UCK2, Homo sapiens, UniProt Q9BZX2)
PIKFYVE: 1-phosphatidylinositol 3-phosphate 5-kinase (PIKFYVE, Homo sapiens, UniProt Q9Y2I7)
PIK3CB: Phosphatidylinositol 4,5-bisphosphate 3-kinase catalytic subunit beta isoform (PIK3CB, Homo sapiens, UniProt P42338)
mnmE: mnmE (Escherichia coli, UniProt P25522)

For COc1ccc(Nc2nnc(-c3ccc(C(=O)NO)cc3)o2)cc1, the Kd was 1 µM (Glycogen synthase kinase-3 beta (GSK3B, Homo sapiens, UniProt P49841); SPR).
The Kd of NC(=O)c1ccc[n+]([C@@H]2O[C@H](COP(=O)([O-])OP(=O)(O)OC[C@H]3O[C@@H](n4cnc5c(N)ncnc54)[C@H](O)[C@@H]3O)[C@@H](O)[C@H]2O)c1 is reported as 0.575 µM (NAD-dependent histone deacetylase SIR2; SPR).
O=c1ccn([C@@H]2O[C@H](CO)[C@@H](O)[C@H]2O)c(=O)[nH]1 has a Kd of 0.0058 µM (UCK2; fluorescence).
Cc1cc2nc3c(=O)[nH]c(=O)nc-3n(C[C@H](O)[C@H](O)[C@H](O)COP(=O)(O)OP(=O)(O)OC[C@H]3O[C@@H](n4cnc5c(N)ncnc54)[C@H](O)[C@@H]3O)c2cc1C has a Kd of 0.045 µM (Ubiquitin-associated protein 2 (Homo sapiens, UniProt Q5T6F2); lysate).
The Kd of O=C(O)c1cccc(Nc2cc(N3CCCCCC3)c3noc4c3c2C(=O)c2ccccc2-4)c1 is reported as 0.19 µM (Urokinase plasminogen activator surface receptor (Homo sapiens, UniProt Q03405)).
The Kd of [N-]=[N+]=N[C@@H]1[C@H](O)[C@@H](CO)O[C@H]1n1ccc(N)nc1=O is reported as 0.0178 µM (UCK2; fluorescence).
The Kd of Cc1[nH]c2ccc(OC(C)C)cc2c1/C=C/C(=O)c1ccncc1 is reported as 0.051 µM (PIKFYVE; competition with immobilised ligand).
The Kd of CCC(=O)N1CCC(C(=O)N(C)CC(=O)N2CCN(c3nc(-c4cnc(N)nc4C(F)F)nc(N4CCOCC4)n3)CC2)CC1 is reported as 0.0077 µM (PIK3CB).
The Kd of Nc1nc2c(c(=O)[nH]1)N1CN(c3ccc(C(=O)N[C@@H](CCC(=O)O)C(=O)O)cc3)C[C@H]1CN2 is reported as 0.31 µM (mnmE; ITC; pH 7.5).
Cc1cnc(-c2ccc(-c3ccc(NC(=O)Nc4c(F)cc(F)cc4F)cc3F)c3c2C(=O)NC3)[nH]1 gave a Kd of 0.023 µM (Dual specificity mitogen-activated protein kinase kinase 1 (MAP2K1, Homo sapiens, UniProt Q02750); competition with immobilised ligand).
Nc1nc(=O)c2c([nH]1)NC[C@H](CNc1ccc(C(=O)N[C@@H](CCC(=O)O)C(=O)O)cc1)N2C=O gave a Kd of 0.26 µM (mnmE; ITC; pH 7.5).
CCCOc1ccc2[nH]c(C)c(/C=C/C(=O)c3ccncc3)c2c1 has a Kd of 0.0065 µM (PIKFYVE; competition with immobilised ligand).
CCC(=O)N1CCC(C(=O)NCC(=O)N2CCN(c3nc(-c4cnc(N)nc4C(F)F)nc(N4CCOCC4)n3)CC2)CC1 has a Kd of 0.00071 µM (PIK3CB).
For Cc1ncsc1-c1ccc([C@H](C)NC(=O)[C@@H]2C[C@@H](O)CN2C(=O)[C@@H](NC(=O)CCCCCC(=O)N2CCC3(CC2)CCN(c2cncc(Nc4ncc(Cl)c(-c5cccc(-c6ccccc6)c5)n4)c2)C3=O)C(C)(C)C)cc1, the Kd was greater than 10 µM (Phosphatidylinositol 5-phosphate 4-kinase type-2 beta (PIP4K2B, Homo sapiens, UniProt P78356)).
CC(=O)O[C@H]1C(O)O[C@H](COP(=O)(O)OP(=O)(O)OC[C@H]2O[C@@H](n3cnc4c(N)ncnc43)[C@H](O)[C@@H]2O)[C@H]1O (stereo partly drawn) has a Kd of 0.304 µM (NAD-dependent histone deacetylase SIR2; SPR).
